These results are taken from ChEMBL document CHEMBL1122898, “Antiulcer agents. 1. Gastric antisecretory and cytoprotective properties of substituted imidazo[1,2-a]pyridines” (1985).

Structures are written as SMILES.

Holding throughout (assay type): functional
Assay [1] deals with Canis familiaris. As to the kind of experiment: Inhibition of histamine stimulated gastric acid secretion in adult mongrel dogs at dose 5 mg/kg given intravenously. The note with it: Canis lupus familiaris, Stomach, route intravenous. The essentials:
(§1)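 Dogs with Heidenhain pouches, 12–18 kg, fasted 18 h. Compound given iv in 3 mL or by gavage in 5 mL of 0.4% methylcellulose/saline, 1 h after infusion start. 30-min collections titrated. Summed 3-h AO against the same dog's control AO gives % inhibition. Usually one dog per compound.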

Another assay deals with Rattus norvegicus. As to the kind of experiment: Gastric antisecretory activity in the pylorus-ligated rat and the reduction in acid output was measured after 4 hr by intraperitoneal (ip) administration of 40 mg/kg dose. In a few lines:
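Male Charles River CD rats, 150–200 g, fasted 24 h. Pylorus ligated under Brevital anesthesia. 40 mg/kg given ip in 2.5% Tween 80 at ligation. Stomach contents collected at 4 h and titrated with 0.1 N NaOH to pH 7.0. % inhibition from mean AO, 6 treated vs 8 control rats. Student's t test.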

For assay [2], the system named is Canis familiaris. In words: Inhibition of histamine stimulated gastric acid secretion in adult mongrel dogs at dose 8 mg/kg given orally. The conditions noted are these: Canis lupus familiaris, Stomach, route oral. The essentials:
as §1

In the assay on Canis familiaris [1], `Cc1nc2c(OCc3ccccc3)cccn2c1CS(C)(=O)=O` registered an inhibition in vivo at 5 mg/kg of 0%. In the assay on Rattus norvegicus, this molecule had an inhibition in vivo at 40 mg/kg of 61%.
Molecule `CCCCC(=O)OCc1c(C)nc2c(OCc3ccccc3)cccn12` came in with an inhibition in vivo at 8 mg/kg in the assay on Canis familiaris [2] of 13%. This molecule also showed an inhibition in vivo at 5 mg/kg with Canis familiaris [1] of 96%. Also, the inhibition in vivo at 40 mg/kg in the assay with Rattus norvegicus came to 45%.
`C/N=C(/S)Cc1c(C)nc2c(OCc3ccccc3)cccn12` yielded an inhibition in vivo at 5 mg/kg in the assay on Canis familiaris [1] of 0%. In the assay on Rattus norvegicus, this molecule yielded an inhibition in vivo at 40 mg/kg of 7%.
Consider `CC(=O)c1c(C)nc2c(OCc3ccccc3)cccn12`, for which testing at 5 mg/kg with Canis familiaris [1] gave an inhibition in vivo of 9%. Also, 40 mg/kg produced 57% inhibition in vivo with Rattus norvegicus.
Taken in the same sequence, the figures for `c1ccc(COc2cccn3c4c(nc23)CCC4)cc1` were 0% and 26%.
For the molecule `CCOC(=O)c1c(C)nc2c(OCc3ccccc3)cccn12`, the inhibition in vivo at 40 mg/kg in the assay on Rattus norvegicus worked out at 22%.
In turn, `Cc1nc2c(OCc3ccccc3)cccn2c1CC1=NCCN1` gave an inhibition in vivo at 40 mg/kg with Rattus norvegicus of 69%.
As to `Cc1nc2c(OCc3ccccc3)cccn2c1Cl`, the inhibition in vivo at 8 mg/kg in the assay with Canis familiaris [2] is 43%. In the assay on Canis familiaris [1], the inhibition in vivo at 5 mg/kg was found to be 37%. The same molecule gave an inhibition in vivo at 40 mg/kg in the assay on Rattus norvegicus of 93%.
In the assay with Canis familiaris [2], `Cc1nc2c(OCc3ccccc3)cccn2c1COC(=O)c1cccnc1` gave an inhibition in vivo at 8 mg/kg of 0%. Further, in the assay on Canis familiaris [1], testing at 5 mg/kg gave an inhibition in vivo of 88%. This molecule also showed an inhibition in vivo at 40 mg/kg with Rattus norvegicus of 87%.
Regarding `Cc1nc2c(OCc3ccccc3)cccn2c1CC(=O)O`, in the assay on Canis familiaris [1], at 5 mg/kg the inhibition in vivo was 24%. Also, the inhibition in vivo at 40 mg/kg in the assay with Rattus norvegicus was determined as 12%.
Taken in the same sequence, the figures for `Cc1nc2c(OCc3ccccc3)cccn2c1C[S+](C)[O-]` (centres undefined) were 18% and 0%.
Taken in the same sequence, the figures for `Cc1nc2c(O)cccn2c1CC#N` were 0% and 0%.
Taken in the same sequence, the figures for `Cc1nc2c(OCc3ccccc3)cccn2c1CC(=S)N(C)C` were 0% and 21%.
Take `CNC(=O)Cc1c(C)nc2c(OCc3ccccc3)cccn12`: the inhibition in vivo at 5 mg/kg with Canis familiaris [1] stood at 14%. This molecule registered an inhibition in vivo at 40 mg/kg in the assay with Rattus norvegicus of 24%.
Take `Cc1nc2c(OCc3ccccc3)cccn2c1COC(=O)N(C)C`: at 8 mg/kg the inhibition in vivo with Canis familiaris [2] was 49%. This molecule registered an inhibition in vivo at 5 mg/kg in the assay with Canis familiaris [1] of 23%. The molecule further gave an inhibition in vivo at 40 mg/kg in the assay with Rattus norvegicus of 75%.
For `Cc1nc2c(OCc3ccccc3)cccn2c1C(N)=O`, in the assay on Canis familiaris [1], the inhibition in vivo at 5 mg/kg amounted to 2%. Also, the inhibition in vivo at 40 mg/kg with Rattus norvegicus was determined as 42%.
`Cc1nc2c(OCc3ccc(S(C)(=O)=O)cc3)cccn2c1CC#N` came in with an inhibition in vivo at 40 mg/kg with Rattus norvegicus of 2%.
In the assay on Canis familiaris [1], `N#CCc1c(C(F)(F)F)nc2c(OCc3ccccc3)cccn12` returned an inhibition in vivo at 5 mg/kg of 0%. Also, in the assay with Rattus norvegicus, at 40 mg/kg the inhibition in vivo was 0%.
In turn, `CCOCc1c(C)nc2c(OCc3ccccc3)cccn12` returned an inhibition in vivo at 8 mg/kg in the assay on Canis familiaris [2] of 0%. The inhibition in vivo at 5 mg/kg in the assay on Canis familiaris [1] was 35%. In the assay on Rattus norvegicus, the inhibition in vivo at 40 mg/kg was determined as 84%.
As to `CCSCc1c(C)nc2c(OCc3ccccc3)cccn12`, in the assay with Canis familiaris [1], the inhibition in vivo at 5 mg/kg was 0%. In addition, in the assay on Rattus norvegicus, at 40 mg/kg the inhibition in vivo was 36%.
Taken in the same sequence, the figures for `CSCc1c(C)nc2c(OCc3ccccc3)cccn12` were 8% and 29%.
In the assay with Canis familiaris [2], `Cc1nc2c(OCc3ccccc3)cccn2c1Br` displayed an inhibition in vivo at 8 mg/kg of 0%. Moreover, the inhibition in vivo at 5 mg/kg in the assay with Canis familiaris [1] came out at 63%. Moreover, in the assay on Rattus norvegicus, the inhibition in vivo at 40 mg/kg turned out to be 26%.
`COC(=O)Cc1c(C)nc2c(OCc3ccccc3)cccn12`: the inhibition in vivo at 5 mg/kg in the assay on Canis familiaris [1] is 16%. The molecule also displayed an inhibition in vivo at 40 mg/kg in the assay with Rattus norvegicus of 23%.
On to `COCc1c(C)nc2c(OCc3ccccc3)cccn12`, for which the inhibition in vivo at 8 mg/kg with Canis familiaris [2] was 37%. In addition, in the assay with Canis familiaris [1], at 5 mg/kg the inhibition in vivo was 29%. In addition, in the assay with Rattus norvegicus, the inhibition in vivo at 40 mg/kg is 99%.
In the case of `Cc1nc2c(OCc3ccccc3)cccn2c1CC(=N)N`, in the assay on Canis familiaris [1], at 5 mg/kg the inhibition in vivo was 0%. Besides, in the assay with Rattus norvegicus, the inhibition in vivo at 40 mg/kg worked out at 79%.
